Results: ChEMBL document CHEMBL1155032, “Dendronpholides A-R, cembranoid diterpenes from the chinese soft coral Dendronephthya sp” (J Nat Prod, 2008)
In brackets after ≈: the same amount, converted by molar mass.

Assay: Cytotoxicity against human […] cells
Assay type: functional, cell-based
Method in brief: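 In vitro assay on the human gastric cancer line BGC-823, one of a panel of human cancer lines. Viability was read out by the MTT method, following a previously published procedure.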

Compound	IC50
C=C1C(=O)O[C@]2(C)CC[C@@H]1C[C@H](O)/C(C)=C/C/C=C(\C)CC[C@@H]2O	> 10 mg/L
C=C1C(=O)O[C@]2(C)CC[C@@H]1C[C@H](O)/C(C)=C/C/C=C(\C)CC[C@@H]2OC(C)=O [DENDRONPHOLIDE A]	> 10 mg/L
C=C1C(=O)O[C@]2(C)CC[C@@H]1C[C@@H](O)/C(C)=C/C/C=C(\C)CC[C@@H]2OC(C)=O [DENDRONPHOLIDE B]	> 10 mg/L
C=C(C(=O)OC)[C@@H]1CC[C@@](C)(O)[C@@H](O)CC/C(C)=C/C/C=C(\C)[C@@H](O)C1 [DENDRONPHOLIDE C]	0.05 mg/L (≈ 0.136 µM)
C=C(C(=O)OC)[C@@H]1CC[C@@](C)(O)[C@@H]2CC[C@@](C)(O2)[C@@H](OC(C)=O)CC[C@]2(C)O[C@H]2C1 [DENDRONPHOLIDE G]	0.02 mg/L (≈ 0.0471 µM)
C=C(C(=O)O)[C@@H]1CC[C@@](C)(O)[C@@H]2CC[C@@](C)(O2)[C@@H](OC(C)=O)CC[C@](C)(O)[C@H](O)C1 [DENDRONPHOLIDE I]	> 10 mg/L
C=C(C(=O)O)[C@@H]1CC[C@@](C)(O)[C@@H]2CC[C@@](C)(O2)[C@@H](O)CC[C@](C)(O)[C@H](OC(C)=O)C1 [DENDRONPHOLIDE J]	0.2 mg/L (≈ 0.467 µM)
C=C(C(=O)O)[C@@H]1CC[C@@](C)(O)[C@@H]2CC[C@@](C)(O2)[C@@H](OC(C)=O)CC[C@](C)(OC)[C@H](O)C1 [DENDRONPHOLIDE K]	> 10 mg/L
C=C(C(=O)OCC)[C@@H]1CC[C@@](C)(O)[C@@H]2CC[C@@](C)(O2)[C@@H](OC(C)=O)C/C=C(\C)[C@H](O)C1 [DENDRONPHOLIDE O]	> 10 mg/L
C=C(C(=O)OC)[C@@H]1CC[C@@](C)(O)[C@@H]2CC[C@@](C)(O2)[C@@H](OC(C)=O)C/C=C(\C)[C@H](O)C1 [DENDRONPHOLIDE P]	> 10 mg/L
C=C1C(=O)O[C@]2(C)CC[C@@H]1C[C@@H](OC(C)=O)[C@@]1(C)CC[C@H](O1)[C@@](C)(O)CC[C@@H]2OC(C)=O [DENDRONPHOLIDE Q]	> 10 mg/L
C=C(C(=O)O)[C@@H]1CC[C@@](C)(O)[C@@H](OC(C)=O)CCC(=C)[C@@H]2CC[C@@](C)(O2)[C@H](O)C1 [DENDRONPHOLIDE R]	> 10 mg/L
